PostGolgi ctrl: inhibits growth of the yeast control strain; efflux-deficient yeast background strain, growth absorbance A615, 16 h; inhibition, % at 10 µM; 98,000 compounds, 5% hits; AID 738
Calb biofilm kill: kills Candida albicans biofilms | C. albicans biofilm + clotrimazole, Alamar Blue | inhibition, % at 6 µM | 85,000 compounds, 0.14% hits | AID 834;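 active = inhibition above 20%; inactive = inhibition below 20%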;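 note: preformed 24 hr biofilms exposed to compound for 48 hr; 0% = biofilm without compound and 100% = blank killed by clotrimazole plus chlorhexidine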
Ecoli WT expand: E. coli BW25113 growth inhibition, expanded screen | growth inhibition, % at 100 µM | OD600 absorbance | 98,000 compounds, 0.15% hits;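 active = growth inhibition above about 50% at one test dose, limit read from the data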;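 note: growth measured after 20 h incubation at 37 °C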
Pyk2 oligo antag: antagonists of human Pyk2 oligomerization | Q14289 | Q293 cells, Pyk2 FERM NanoBiT luminescence; active compounds read low | z-score (the deposit names both 25 µM and 10 µM) | 99,000 compounds, 0.83% hits | AID 1347419;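 active = Z-score of -3 or lower, scaled per plate to the spread of control and sample wells; inactive = z-score above -3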;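 note: negative z-score means lost luminescence so less FERM oligomerization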
Target sequence (Q14289 whole entry, looked up): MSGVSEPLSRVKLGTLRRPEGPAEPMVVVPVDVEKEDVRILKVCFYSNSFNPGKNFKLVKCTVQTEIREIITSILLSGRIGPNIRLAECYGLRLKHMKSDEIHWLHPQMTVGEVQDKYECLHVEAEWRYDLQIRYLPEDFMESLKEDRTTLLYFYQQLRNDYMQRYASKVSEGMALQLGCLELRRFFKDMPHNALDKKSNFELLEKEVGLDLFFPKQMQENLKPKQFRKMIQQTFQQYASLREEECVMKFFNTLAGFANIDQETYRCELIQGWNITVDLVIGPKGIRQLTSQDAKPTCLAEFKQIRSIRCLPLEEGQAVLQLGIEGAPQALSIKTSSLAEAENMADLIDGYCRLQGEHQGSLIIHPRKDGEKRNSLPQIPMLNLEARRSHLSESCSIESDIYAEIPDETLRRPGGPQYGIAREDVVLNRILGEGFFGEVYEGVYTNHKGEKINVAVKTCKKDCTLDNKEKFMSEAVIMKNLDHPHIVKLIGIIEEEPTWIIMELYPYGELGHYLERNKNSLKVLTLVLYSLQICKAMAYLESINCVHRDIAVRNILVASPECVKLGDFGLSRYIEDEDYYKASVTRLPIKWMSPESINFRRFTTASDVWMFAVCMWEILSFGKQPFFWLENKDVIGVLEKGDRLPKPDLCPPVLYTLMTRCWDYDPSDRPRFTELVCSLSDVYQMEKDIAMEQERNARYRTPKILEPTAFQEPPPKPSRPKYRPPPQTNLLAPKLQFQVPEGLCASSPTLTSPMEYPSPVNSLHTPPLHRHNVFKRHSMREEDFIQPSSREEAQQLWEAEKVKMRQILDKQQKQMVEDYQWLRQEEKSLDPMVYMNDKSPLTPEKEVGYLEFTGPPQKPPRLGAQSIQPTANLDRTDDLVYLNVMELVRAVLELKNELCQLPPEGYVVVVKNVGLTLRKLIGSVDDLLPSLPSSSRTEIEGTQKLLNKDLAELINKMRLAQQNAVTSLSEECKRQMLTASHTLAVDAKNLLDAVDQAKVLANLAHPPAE
tolC growth inh: blocks growth of E. coli BW25113 tolC mutant; OD615; growth inhibition, % at 10 µM (by protocol); 65,000 compounds, 2.2% hits;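 active = growth inhibition at or above a cutoff equal to the mean over every tested compound plus 3 SD, cut at about 60% in these data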;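 note: growth measured after 20 h incubation at 37 °C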
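signal = optical density read at 615 nm | test system = E. coli ΔtolC::kan strain BW25113 | timing = 20 h compound exposure of bacteria at 37 °C | buffer or medium = LB medium plus 50 µg/mL kanamycin | compound dosing = 10 µM final, single dose | evaluation = % inhibition of E. coli growth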
PostGolgi yeast: growth inhibition of a yeast mutant, post-Golgi transport screen; 98,000 compounds, 0.9% hits; AID 739; inhibition, % at 10 µM; post-Golgi transport phenotypic cell assay;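 note: yeast cells grown in 1536-well plates; yeast grown about 18 h at 30C before absorbance read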
The depositor's hits bear a star; nt = no result shown. Compounds with a hit are over-represented: about 6.5% of the library has one in this group of screens. Cut-off read from the data, not from the text of the source, unless noted: active = inhibition above about 30%; inactive = the rest.

SMILES | PostGolgi ctrl | Calb biofilm kill | Ecoli WT expand | Pyk2 oligo antag | tolC growth inh | PostGolgi yeast
CCN1c2ccccc2-c2nc3ccccc3n2C1c1ccccn1 (stereo not drawn) | 40* | nt | -3 | 0.82 | 33 | -9
Cc1cc(/C=C(\C#N)C(=O)Nc2ccccc2)c(C)n1-c1ccc2c(c1)OCO2 | 55* | nt | -12 | -1.8 | nt | -6
Oc1ccc(/C=N/Nc2cc(N3CCOCC3)nc(N3CCOCC3)n2)cc1 | nt | nt | nt | -0.96 | nt | nt
Cc1ccc(-n2ncc3c(=O)n(CC(=O)OCc4ccccc4)cnc32)cc1 | 36* | -3 | -3 | 0.84 | 5 | -2
CCOC(=O)c1sc2ccc(S(=O)(=O)N3CCCCC3)cc2c1N | 42* | -5 | -7 | -1.3 | 16 | 0
S=C(Nc1ccccc1)N1CCn2c1nc1ccccc12 | 38* | 16 | -17 | -0.23 | nt | 6
O=C(CSc1ccc(-c2ccc(Cl)cc2)nn1)Nc1ccc2c(c1)OCCO2 | nt | nt | nt | -0.26 | nt | nt
Cc1ccc(S(=O)(=O)c2c(C)nn(C(C)(C)C)c2OC(=O)c2ccc(Br)o2)cc1 | 17 | 4 | -10 | -1.2 | 2 | 50*
O=C(c1ccc(COc2ccccc2Br)cc1)N1CCCCC1 | 27 | nt | -3 | -1.3 | nt | -5
CC1Cc2ccccc2N1C(=O)Cn1c(=O)oc2cc(S(=O)(=O)NC3CCCC3)ccc21 (stereo not drawn) | 24 | 11 | -13 | nt | 74* | 8
CCc1c(C(=O)Nc2ncn(Cc3cccc(C)c3)n2)csc1C | 14 | 10 | 9 | -1.1 | 62* | 4
CCn1c(CSc2nc3ccccc3s2)n[nH]c1=S | 15 | 5 | -3 | 0.46 | nt | -7
CCOCC(O)CS(=O)(=O)c1ccccn1 (stereo not drawn) | 35* | 5 | 3 | 0.83 | -24 | 7
CN(C)S(=O)(=O)c1ccc(N2CCCC2)c(C(=O)Nc2nc(-c3cc(F)ccc3F)cs2)c1 | nt | nt | nt | -0.2 | nt | nt
Cc1ccc(Nc2cc(=O)oc3ccccc23)c(C)c1 | 44* | nt | -12 | -2.7 | nt | 18
O=C(Cn1nnc(-c2cccc(C(F)(F)F)c2)n1)NC1CCCC1 | 5 | 3 | 2 | -0.23 | 1 | 8
CN1CCN(c2nc(-c3ccccc3)c3cc(Cl)ccc3n2)CC1 | 9 | 9 | 11 | 0.05 | 21 | 7
COC(=O)c1cccc(C(=O)Nc2ccc(F)cc2)n1 | 32* | -2 | 6 | -0.47 | nt | -14
S=c1nc2ccccc2c2nc(-c3ccccc3)[nH]n12 | 44* | 6 | -7 | -1.8 | 23 | 7
Cn1c(=O)c2c(nc(SCc3ccccc3)n2Cc2ccc(Cl)cc2)n(C)c1=O | nt | 1 | nt | -1.7 | nt | nt
CCOc1nc(NCCc2ccc(OC)c(OC)c2)nc(N2CCN(c3ccc(OC)cc3)CC2)n1 | 4 | 5 | -14 | 0.06 | nt | -9
CC(c1ccc(F)cc1)n1c(-c2ccc3ccccc3n2)n[nH]c1=S (stereo not drawn) | 36* | nt | 4 | -0.79 | nt | 0
CC(C)CNC(=S)NC1CCCC1 | 4 | nt | -3 | 0.24 | nt | 14
COc1cc(C)ccc1OCCCCN1CC(C)OC(C)C1 (stereo not drawn) | 33* | 4 | -2 | -0.45 | nt | 60*
O=S(=O)(C=C(c1ccccc1)c1ccccc1)c1ccccc1 | 36* | nt | -4 | -1.8 | nt | -5
SMILES | PostGolgi ctrl | Calb biofilm kill | Ecoli WT expand | Pyk2 oligo antag | tolC growth inh | PostGolgi yeast
CCOc1ccc(-n2c(N)c(C(=O)NCc3cccnc3)sc2=S)cc1 | 32* | 4 | -3 | 0.7 | nt | -7
O=C1CN(C(=O)c2ccc(Br)o2)C(c2ccc(F)cc2)c2cc(Cl)ccc2N1 (stereo not drawn) | 31* | 7 | -18 | -2.2 | 26 | 0
C/C(N)=C(/C#N)C(=O)CSc1nnc(Nc2cccc(C)c2)s1 | nt | -5 | nt | -1.8 | -1 | nt
Cc1ccc(Cn2c(Cc3ccccc3)nc3ccccc32)cc1 | 32* | nt | 5 | -1.1 | nt | 2
Cc1c(-c2nc(N)nc(Nc3ccccc3)n2)oc2ccccc12 | 78* | 0 | -13 | -1.8 | 98* | 33*
COc1ccc(CCNC(=O)COc2ccc(S(=O)(=O)NC(C)C)cc2Cl)cc1OC | 3 | nt | 2 | 0.65 | nt | -2
Cc1ccc(S(=O)(=O)Nc2nc(C)c(NC(=O)Nc3ccc(Cl)cc3Cl)s2)cc1 | 41* | nt | -2 | -0.3 | nt | 5
CCOC(=O)C1(N(CC)CC)Sc2cc(C)ccc2NC1=O (stereo not drawn) | 18 | 4 | 6 | -1.9 | 72* | -7
C(=N\Nc1ncnc2sc3c(c12)CCC3)/c1cccs1 | 34* | nt | 3 | 2.1 | nt | 19
O=C(Cc1csc(N2CCOCC2)n1)N/N=C/c1ccc(F)cc1 | 3 | 4 | 9 | 0.15 | nt | 0
CCOC(=O)c1ccccc1NS(=O)(=O)c1ccccc1F | 9 | 10 | -2 | -1.7 | 18 | 5
CCOC(=O)C1=C(N)n2c(s/c(=C\c3cccs3)c2=O)=C(C(=O)OCC)C1c1cccs1 (stereo not drawn) | 5 | 3 | -15 | -1.8 | -12 | 15
Cc1nn(C(C)C(=O)NNC(=S)Nc2ccc(F)cc2)c(C)c1[N+](=O)[O-] (stereo not drawn) | 1 | nt | 2 | 0.3 | nt | 1
COc1ccc(CNC(=O)c2cc(C3CC3)on2)cc1 | 33* | 5 | 10 | nt | 2 | -6
Cc1cc(C)n(C(=O)c2ccc(C)c(S(=O)(=O)N3CCCC3)c2)n1 | 32* | -2 | -11 | 0.29 | 0 | -6
CCCc1cc(C(N)=O)c(NC(=O)c2cc(C)on2)s1 | 49* | 1 | 2 | -2.4 | 20 | 9
O=C(N/N=C/c1c[nH]c2ccccc12)c1cc(-c2ccc(-c3ccccc3)cc2)n[nH]1 | 5 | nt | -14 | -1.4 | nt | -16
Clc1ccc(OCCCNCc2ccccc2)c(Br)c1 | 31* | nt | 68* | 1.1 | nt | -37
CCOC(=O)COc1ccc(S(=O)(=O)N2CCc3ccccc3C2)cc1 | 1 | nt | -6 | -0.2 | 17 | 10
CCC(C)NC(=O)C1c2ccccc2C(=O)N(c2ccc(OC)cc2)C1c1ccc(OC)cc1 (stereo not drawn) | -1 | 8 | -7 | -0.87 | nt | 1
COCc1cc(Sc2ccc(Br)cc2)nc(-c2ccccc2)n1 | 11 | nt | 4 | 1.4 | nt | -3
CC(=O)Nc1ccc2ccc3cccc4ccc1c2c34 | nt | 8 | nt | 0.02 | nt | nt
CCOc1ccc(C/C(N)=N/n2cnnc2)cc1 | 4 | 3 | 2 | 1 | nt | 14
O=C(COc1ccccc1)N1CCN(c2ncnc3c2cnn3-c2ccccc2)CC1 | 7 | 2 | -17 | -0.51 | 6 | 9
OCCNc1ncnc2c1c(-c1ccccc1)c(-c1ccccc1)n2Cc1ccco1 | 33* | nt | -5 | -3.3* | 5 | 27

Screening results: PubChem BioAssay, several laboratories
